Assay results reported in ChEMBL document CHEMBL4028848, “Discovery of N-{4-[5-(4-Fluorophenyl)-3-methyl-2-methylsulfanyl-3H-imidazol-4-yl]-pyridin-2-yl}-acetamide (CBS-3595), a Dual p38α MAPK/PDE-4 Inhibitor with Activity against TNFα-Related Diseases” (J Med Chem, 2017).
Activity calls are given as the source filed them. No cut-off for these calls is given here.

Legend:
Homo sapiens [1] = species: Homo sapiens; test: Inhibition of PDE3 in human U937 cells assessed as [3H]cAMP hydrolysis at 10 uM; type: cell-based
[2] = AUC (0 to infinity) in human at 30 mg, po administered as single dose; type: ADME, organism-based; set-up: dose 30 mg, time infinity, route oral; settings: in vivo
Method in brief: (§1)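 Placebo-controlled, single-blind, randomized, consecutive-dosing study in healthy subjects given single oral doses, with 10 mg also given fasting and fed in a crossover. Plasma parent and active metabolite were measured predose and from 0.25 to 36 h post dose. PK parameters were derived from individual concentration–time profiles and reported as means.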

[3] = Tmax in human at 30 mg, po administered as single dose; type: ADME, organism-based; settings: in vivo
Method in brief: (§2)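 Healthy subjects received single oral doses of 10, 20, 30 or 50 mg in a placebo-controlled, single-blind, randomized consecutive-dose study; 10 mg was also given fasting vs fed in a crossover. Plasma drug was sampled pre-dose and from 0.25 to 36 h post-dose. Mean Tmax was taken from individual concentration–time profiles.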

[4] = Cmax in human at 30 mg, po administered as single dose; type: ADME, organism-based; set-up: dose 30 mg, route oral; settings: in vivo
Method in brief: (§3)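 Oral single-dose PK; plasma concentrations of parent and metabolite measured. Dogs: blood sampled 0.25 to 24 h after dosing. Humans: healthy subjects, placebo-controlled single-blind randomized consecutive dosing, plasma sampled predose and 0.25–36 h post dose. 10 mg also given fasting and fed in crossover. Parameters derived from individual concentration–time profiles.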

[5] = Half life in human at 50 mg, po administered as single dose; type: ADME, organism-based; settings: in vivo; method in brief: as §3
[6] = Cmax in human at 20 mg, po administered as single dose; type: ADME, organism-based; set-up: dose 20 mg, route oral; settings: in vivo; method in brief: as §3
[7] = target: Mitogen-activated protein kinase 13 (Homo sapiens) (UniProt O15264); test: Inhibition of p38MAPK delta (unknown origin) at 10 uM relative to control
Chain of Mitogen-activated protein kinase 13 (Homo sapiens) (O15264 whole entry): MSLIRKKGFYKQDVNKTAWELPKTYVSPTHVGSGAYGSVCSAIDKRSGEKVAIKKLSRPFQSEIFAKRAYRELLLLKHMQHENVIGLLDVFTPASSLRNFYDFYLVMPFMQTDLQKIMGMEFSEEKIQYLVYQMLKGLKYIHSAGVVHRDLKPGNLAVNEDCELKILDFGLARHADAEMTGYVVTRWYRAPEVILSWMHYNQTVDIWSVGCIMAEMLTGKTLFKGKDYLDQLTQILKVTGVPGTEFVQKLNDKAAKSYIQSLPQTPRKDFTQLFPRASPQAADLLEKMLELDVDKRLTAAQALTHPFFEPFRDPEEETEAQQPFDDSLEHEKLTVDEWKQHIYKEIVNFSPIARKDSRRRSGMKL

[8] = Cmax in fed human at 10 mg, po administered as single dose; type: ADME, organism-based; set-up: dose 10 mg, route oral; settings: in vivo; method in brief: as §1
[9] = target: Mitogen-activated protein kinase 9 (Homo sapiens) (UniProt P45984); test: Inhibition of JNK2alpha2 (unknown origin) at 10 uM relative to control
Chain of Mitogen-activated protein kinase 9 (Homo sapiens) (P45984 whole entry, looked up): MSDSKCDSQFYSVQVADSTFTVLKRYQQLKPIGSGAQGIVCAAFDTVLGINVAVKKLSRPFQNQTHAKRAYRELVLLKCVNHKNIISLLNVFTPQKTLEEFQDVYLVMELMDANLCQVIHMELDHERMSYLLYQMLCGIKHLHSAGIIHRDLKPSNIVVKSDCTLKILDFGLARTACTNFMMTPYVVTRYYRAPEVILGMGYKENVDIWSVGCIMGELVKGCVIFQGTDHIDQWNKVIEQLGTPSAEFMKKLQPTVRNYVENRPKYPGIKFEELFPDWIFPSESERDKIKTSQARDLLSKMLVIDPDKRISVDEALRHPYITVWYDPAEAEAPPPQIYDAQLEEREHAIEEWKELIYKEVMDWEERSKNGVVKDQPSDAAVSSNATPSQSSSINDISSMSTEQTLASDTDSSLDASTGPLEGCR

[10] = AUC (0 to t) in human at 30 mg, po administered as single dose; type: ADME, organism-based; settings: in vivo; method in brief: as §1
[11] = target: 3',5'-cyclic-AMP phosphodiesterase 4B (Homo sapiens, UniProt Q07343); test: Inhibition of human PDE4B1 expressed in sf9 cells
Chain of 3',5'-cyclic-AMP phosphodiesterase 4B (Q07343 whole entry): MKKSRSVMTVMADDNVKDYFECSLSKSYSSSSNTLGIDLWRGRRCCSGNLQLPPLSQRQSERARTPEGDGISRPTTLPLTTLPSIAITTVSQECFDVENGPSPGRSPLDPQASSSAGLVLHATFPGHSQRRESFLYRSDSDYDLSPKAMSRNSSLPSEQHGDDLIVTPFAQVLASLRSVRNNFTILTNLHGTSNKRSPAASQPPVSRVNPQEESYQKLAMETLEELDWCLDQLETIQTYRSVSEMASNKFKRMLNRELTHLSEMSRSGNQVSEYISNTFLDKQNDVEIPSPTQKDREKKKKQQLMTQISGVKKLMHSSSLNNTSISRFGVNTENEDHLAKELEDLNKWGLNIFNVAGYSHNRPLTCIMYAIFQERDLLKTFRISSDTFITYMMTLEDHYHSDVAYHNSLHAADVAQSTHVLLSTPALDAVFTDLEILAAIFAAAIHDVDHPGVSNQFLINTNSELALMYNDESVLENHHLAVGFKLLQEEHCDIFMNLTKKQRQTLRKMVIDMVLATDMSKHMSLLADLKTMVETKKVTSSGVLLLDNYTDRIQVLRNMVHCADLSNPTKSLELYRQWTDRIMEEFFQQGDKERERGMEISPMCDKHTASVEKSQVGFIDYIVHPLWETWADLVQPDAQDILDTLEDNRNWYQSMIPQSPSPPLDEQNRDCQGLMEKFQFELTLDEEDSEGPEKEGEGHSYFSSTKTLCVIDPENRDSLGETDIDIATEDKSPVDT

[12] = Half life in fed human at 10 mg, po administered as single dose; type: ADME, organism-based; settings: in vivo; method in brief: as §3
[13] = target: T1, 3',5'-cyclic-AMP phosphodiesterase 4D (Homo sapiens, UniProt Q08499); test: Inhibition of human PDE4D2 expressed in sf9 cells
T1 sequence (Q08499 whole entry): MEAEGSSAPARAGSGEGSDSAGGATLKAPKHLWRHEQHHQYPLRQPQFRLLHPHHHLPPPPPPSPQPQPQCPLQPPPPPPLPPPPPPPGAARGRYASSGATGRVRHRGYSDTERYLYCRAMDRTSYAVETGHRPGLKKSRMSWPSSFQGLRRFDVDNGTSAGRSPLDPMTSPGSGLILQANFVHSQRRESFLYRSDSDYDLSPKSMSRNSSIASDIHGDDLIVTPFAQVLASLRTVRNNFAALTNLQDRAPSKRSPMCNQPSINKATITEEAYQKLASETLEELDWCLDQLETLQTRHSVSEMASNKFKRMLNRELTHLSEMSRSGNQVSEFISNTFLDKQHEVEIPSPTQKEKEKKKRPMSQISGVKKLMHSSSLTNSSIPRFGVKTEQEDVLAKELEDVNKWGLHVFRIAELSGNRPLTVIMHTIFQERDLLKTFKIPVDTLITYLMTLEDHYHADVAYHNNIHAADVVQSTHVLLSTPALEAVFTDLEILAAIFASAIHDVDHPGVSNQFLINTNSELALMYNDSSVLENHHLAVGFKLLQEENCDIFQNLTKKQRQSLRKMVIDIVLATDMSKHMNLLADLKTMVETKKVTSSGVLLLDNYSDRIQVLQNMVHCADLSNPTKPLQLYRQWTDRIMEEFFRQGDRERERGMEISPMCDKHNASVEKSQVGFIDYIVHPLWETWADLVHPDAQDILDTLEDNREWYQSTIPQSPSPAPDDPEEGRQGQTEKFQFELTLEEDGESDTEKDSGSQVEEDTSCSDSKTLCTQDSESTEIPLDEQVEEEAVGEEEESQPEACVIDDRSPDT

[14] = Cmax in human at 10 mg, po administered as single dose; type: ADME, organism-based; set-up: dose 10 mg, route oral; settings: in vivo; method in brief: as §3
[15] = AUC (0 to infinity) in human at 20 mg, po administered as single dose; type: ADME, organism-based; set-up: dose 20 mg, time infinity, route oral; settings: in vivo; method in brief: as §1
[16] = target: Mitogen-activated protein kinase 14 (Homo sapiens, UniProt Q16539); test: Inhibition of P38 MAPKalpha in LPS-stimulated human whole blood assessed as decrease in TNFalpha level
Chain of Mitogen-activated protein kinase 14 (Q16539 whole entry): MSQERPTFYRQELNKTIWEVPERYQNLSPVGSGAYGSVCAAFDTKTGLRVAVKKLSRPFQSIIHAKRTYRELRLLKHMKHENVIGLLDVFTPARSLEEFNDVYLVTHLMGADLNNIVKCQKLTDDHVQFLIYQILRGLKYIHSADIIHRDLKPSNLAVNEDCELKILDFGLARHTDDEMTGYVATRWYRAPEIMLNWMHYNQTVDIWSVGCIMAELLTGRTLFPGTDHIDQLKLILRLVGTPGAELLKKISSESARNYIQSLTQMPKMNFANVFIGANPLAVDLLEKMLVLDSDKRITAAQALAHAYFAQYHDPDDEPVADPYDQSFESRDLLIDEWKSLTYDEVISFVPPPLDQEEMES

[17] = Tmax in human at 10 mg, po administered as single dose; type: ADME, organism-based; settings: in vivo; method in brief: as §2
[18] = Tmax in human at 20 mg, po administered as single dose; type: ADME, organism-based; settings: in vivo; method in brief: as §2
[19] = target: 3',5'-cyclic-AMP phosphodiesterase 4A (Homo sapiens, UniProt P27815); test: Inhibition of human PDE4A4 expressed in sf9 cells
Chain of 3',5'-cyclic-AMP phosphodiesterase 4A (P27815 whole entry): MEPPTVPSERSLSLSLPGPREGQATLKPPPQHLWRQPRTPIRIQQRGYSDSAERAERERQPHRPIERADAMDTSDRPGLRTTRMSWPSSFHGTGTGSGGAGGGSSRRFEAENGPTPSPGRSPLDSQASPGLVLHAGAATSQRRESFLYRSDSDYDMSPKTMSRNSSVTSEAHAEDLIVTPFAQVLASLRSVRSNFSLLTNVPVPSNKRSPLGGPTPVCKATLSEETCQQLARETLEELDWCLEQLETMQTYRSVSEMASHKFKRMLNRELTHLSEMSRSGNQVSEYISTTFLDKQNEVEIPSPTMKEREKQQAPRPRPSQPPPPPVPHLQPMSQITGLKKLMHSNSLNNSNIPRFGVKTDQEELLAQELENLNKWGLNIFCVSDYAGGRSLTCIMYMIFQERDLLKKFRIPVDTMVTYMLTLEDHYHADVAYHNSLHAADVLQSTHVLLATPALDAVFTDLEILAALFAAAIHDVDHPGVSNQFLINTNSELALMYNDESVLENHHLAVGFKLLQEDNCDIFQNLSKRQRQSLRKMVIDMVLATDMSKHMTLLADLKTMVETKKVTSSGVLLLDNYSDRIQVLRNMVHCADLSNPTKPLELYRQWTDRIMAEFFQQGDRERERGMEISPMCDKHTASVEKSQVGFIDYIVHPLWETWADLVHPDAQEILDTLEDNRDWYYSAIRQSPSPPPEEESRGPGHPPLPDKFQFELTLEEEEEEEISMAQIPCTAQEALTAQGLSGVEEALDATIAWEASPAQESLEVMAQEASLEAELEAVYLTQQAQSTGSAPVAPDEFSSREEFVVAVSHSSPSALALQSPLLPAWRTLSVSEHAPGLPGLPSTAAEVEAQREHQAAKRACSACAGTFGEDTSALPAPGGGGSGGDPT

[20] = Tmax in fed human at 10 mg, po administered as single dose; type: ADME, organism-based; settings: in vivo; method in brief: as §2
[21] = Cmax in human at 50 mg, po administered as single dose; type: ADME, organism-based; set-up: dose 50 mg, route oral; settings: in vivo
[22] = Cmax in fasting human at 10 mg, po administered as single dose; type: ADME, organism-based; set-up: dose 10 mg, route oral; settings: in vivo; method in brief: as §1
[23] = AUC (0 to infinity) in fed human at 10 mg, po administered as single dose; type: ADME, organism-based; set-up: dose 10 mg, route oral, time infinity; settings: in vivo; method in brief: as §1
[24] = target: T1, 3',5'-cyclic-AMP phosphodiesterase 4D; test: Inhibition of human PDE4D3 expressed in sf9 cells
[25] = AUC (0 to infinity) in fasting human at 10 mg, po administered as single dose; type: ADME, organism-based; set-up: dose 10 mg, time infinity, route oral; settings: in vivo; method in brief: as §1
[26] = Tmax in human at 50 mg, po administered as single dose; type: ADME, organism-based; settings: in vivo; method in brief: as §2
[27] = Tmax in fasting human at 10 mg, po administered as single dose; type: ADME, organism-based; settings: in vivo; method in brief: as §2
[28] = target: RAF proto-oncogene serine/threonine-protein kinase (Homo sapiens) (UniProt P04049); test: Inhibition of c-RAF (unknown origin) at 10 uM relative to control
Chain of RAF proto-oncogene serine/threonine-protein kinase (Homo sapiens) (P04049 whole entry): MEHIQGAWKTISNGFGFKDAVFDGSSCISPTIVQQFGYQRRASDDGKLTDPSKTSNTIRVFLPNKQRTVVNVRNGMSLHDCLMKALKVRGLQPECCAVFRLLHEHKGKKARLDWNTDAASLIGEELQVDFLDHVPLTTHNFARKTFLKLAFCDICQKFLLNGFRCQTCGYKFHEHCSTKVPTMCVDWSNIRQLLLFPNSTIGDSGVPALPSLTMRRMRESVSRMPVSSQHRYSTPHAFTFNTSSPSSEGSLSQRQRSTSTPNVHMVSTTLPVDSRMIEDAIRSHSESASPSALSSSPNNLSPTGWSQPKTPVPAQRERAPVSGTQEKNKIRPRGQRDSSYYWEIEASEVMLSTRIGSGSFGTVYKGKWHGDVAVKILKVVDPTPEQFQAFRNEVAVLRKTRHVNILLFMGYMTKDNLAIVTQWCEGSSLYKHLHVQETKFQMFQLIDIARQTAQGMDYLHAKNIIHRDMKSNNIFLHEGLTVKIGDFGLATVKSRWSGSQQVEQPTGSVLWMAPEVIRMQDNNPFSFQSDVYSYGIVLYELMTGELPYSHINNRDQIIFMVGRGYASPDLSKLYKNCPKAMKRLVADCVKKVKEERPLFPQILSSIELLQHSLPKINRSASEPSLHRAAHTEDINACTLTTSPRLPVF

[29] = AUC (0 to t) in human at 10 mg, po administered as single dose; type: ADME, organism-based; settings: in vivo; method in brief: as §1
[30] = AUC (0 to t) in human at 50 mg, po administered as single dose; type: ADME, organism-based; settings: in vivo; method in brief: as §1
[31] = AUC (0 to t) in human at 20 mg, po administered as single dose; type: ADME, organism-based; settings: in vivo; method in brief: as §1
[32] = AUC (0 to infinity) in human at 10 mg, po administered as single dose; type: ADME, organism-based; set-up: dose 10 mg, time infinity, route oral; settings: in vivo; method in brief: as §1
[33] = Half life in human at 30 mg, po administered as single dose; type: ADME, organism-based; settings: in vivo; method in brief: as §3
Homo sapiens [34] = test: Toxicity in human assessed as effect on CNS at 50 mg, po administered as single dose; type: organism-based; settings: in vivo
Method in brief: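 Single oral 50 mg dose given to healthy subjects in a placebo-controlled, single-blind, randomized FIH study. Adverse events, vital signs and physical findings were recorded, including CNS effects.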

[35] = AUC (0 to infinity) in human at 50 mg, po administered as single dose; type: ADME, organism-based; set-up: dose 50 mg, time infinity, route oral; settings: in vivo; method in brief: as §1
[36] = target: cGMP-specific 3',5'-cyclic phosphodiesterase (Homo sapiens) (UniProt O76074); test: Inhibition of PDE5 in human U937 cells assessed as [3H]cAMP hydrolysis at 10 uM; type: cell-based
[37] = Fraction unbound in human plasma; type: ADME, cell-free
Method in brief: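 Plasma protein binding measured in human, Sprague–Dawley rat and Cynomolgus monkey plasma at 1, 10 and 30 μM compound. Reported as unbound fraction (%).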

[38] = Inhibition of PDE4 in human U937 cells assessed as [3H]cAMP hydrolysis; type: cell-based
[39] = AUC (0 to t) in fasting human at 10 mg, po administered as single dose; type: ADME, organism-based; settings: in vivo; method in brief: as §1
[40] = AUC (0 to t) in fed human at 10 mg, po administered as single dose; type: ADME, organism-based; settings: in vivo; method in brief: as §1
[41] = Half life in human at 20 mg, po administered as single dose; type: ADME, organism-based; settings: in vivo; method in brief: as §3
[42] = Half life in fasting human at 10 mg, po administered as single dose; type: ADME, organism-based; settings: in vivo; method in brief: as §3
[43] = Half life in human at 10 mg, po administered as single dose; type: ADME, organism-based; settings: in vivo; method in brief: as §3
[44] = target: 3',5'-cyclic-AMP phosphodiesterase 4C (Homo sapiens, UniProt Q08493); test: Inhibition of human PDE4C1 expressed in sf9 cells
Chain of 3',5'-cyclic-AMP phosphodiesterase 4C (Q08493 whole entry): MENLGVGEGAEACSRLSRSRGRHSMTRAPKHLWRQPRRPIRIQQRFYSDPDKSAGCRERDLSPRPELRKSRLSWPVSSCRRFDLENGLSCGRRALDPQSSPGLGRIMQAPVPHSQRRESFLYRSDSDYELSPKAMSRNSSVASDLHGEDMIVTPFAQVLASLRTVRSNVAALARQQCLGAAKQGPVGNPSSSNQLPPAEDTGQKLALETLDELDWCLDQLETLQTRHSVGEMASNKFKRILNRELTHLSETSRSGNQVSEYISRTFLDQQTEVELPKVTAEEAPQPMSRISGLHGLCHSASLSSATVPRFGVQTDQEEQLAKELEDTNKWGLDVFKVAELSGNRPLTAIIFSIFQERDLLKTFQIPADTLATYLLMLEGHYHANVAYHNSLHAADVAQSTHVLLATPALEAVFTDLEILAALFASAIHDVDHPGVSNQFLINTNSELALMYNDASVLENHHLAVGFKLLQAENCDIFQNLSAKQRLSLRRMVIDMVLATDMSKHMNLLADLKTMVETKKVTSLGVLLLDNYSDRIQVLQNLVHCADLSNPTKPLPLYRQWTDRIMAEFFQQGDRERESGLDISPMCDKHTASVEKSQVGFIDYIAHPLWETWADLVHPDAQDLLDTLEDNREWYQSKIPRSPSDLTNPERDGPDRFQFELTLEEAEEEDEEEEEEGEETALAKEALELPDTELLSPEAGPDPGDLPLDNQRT

Homo sapiens [45] = test: Cmax in human assessed as 4-(4-(4-fluorophenyl)-1-methyl-2-(methylsulfinyl)-1H-imidazol-5-yl)pyridin-2-amine formation at 20 mg, po administered as single dose; type: ADME, organism-based; set-up: dose 20 mg, route oral; settings: in vivo; method in brief: as §3
Liver = test: Drug metabolism in human liver microsomes assessed as N-(4-(4-(4-fluorophenyl)-1-methyl-2-(methylsulfinyl)-1H-imidazol-5-yl)pyridin-2-yl)acetamide formation at 10 to 100 uM; type: ADME, microsome
Method in brief: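 Test compound incubated at 10, 30 and 100 μM with liver microsomes from rat, Cynomolgus monkey or human, and metabolites monitored.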

With Cn1c([S+](C)[O-])nc(-c2ccc(F)cc2)c1-c1ccnc(N)c1 (stereo not given) the inhibition (Homo sapiens [1]) was “inactive”, the AUC(0-inf) [2] was 8.55 µM·h and the Tmax [3] was 6 h. For the same compound, the Cmax [4] was 420 nM, the half-life [5] was 9 h and the Cmax [6] was 360 nM. For the same compound, the inhibition [7] was “inactive”, the Cmax [8] was 140 nM and the inhibition [9] was “inactive”. It also gave an AUC(0-t) [10] of 7.37 µM·h, an IC50 [11] of 3.5 µM and a half-life [12] of 10.7 h. The IC50 [13] was 2.4 µM, the Cmax [14] was 190 nM and the AUC(0-inf) [15] was 7.17 µM·h. For the same compound, the IC50 [16] was 0.71 µM, the Tmax [17] was 4.7 h and the Tmax [18] was 5 h. For the same compound, the IC50 [19] was 9.9 µM, the Tmax [20] was 6.7 h and the Cmax [21] was 600 nM. It also gave a Cmax [22] of 150 nM, an AUC(0-inf) [23] of 3.07 µM·h and an IC50 [24] of 0.7 µM. The AUC(0-inf) [25] was 3.29 µM·h, the Tmax [26] was 5 h and the Tmax [27] was 6 h. For the same compound, the inhibition [28] was “inactive”, the AUC(0-t) [29] was 2.95 µM·h and the AUC(0-t) [30] was 8.73 µM·h. For the same compound, the AUC(0-t) [31] was 6.38 µM·h, the AUC(0-inf) [32] was 3.43 µM·h and the half-life [33] was 11.3 h. For the same compound, the Activity (Homo sapiens [34]) was “Non-Toxic”, the AUC(0-inf) [35] was 9.4 µM·h and the inhibition [36] was “inactive”. For the same compound, the fraction unbound [37] was 0.5, the IC50 [38] was 2 µM and the AUC(0-t) [39] was 2.82 µM·h. For the same compound, the AUC(0-t) [40] was 2.6 µM·h, the half-life [41] was 10.9 h and the half-life [42] was 11.3 h. The half-life [43] was 9.5 h and the IC50 [44] was > 10 µM.

In the case of CC(=O)Nc1cc(-c2c(-c3ccc(F)cc3)nc([S+](C)[O-])n2C)ccn1 (stereo not given), the inhibition (Homo sapiens [1]) is reported as “inactive”, the AUC(0-inf) [2] is reported as 3.05 µM·h and the Tmax [3] is reported as 2.3 h. It also gave a Cmax [4] of 420 nM, a half-life [5] of 3.2 h and a Cmax [6] of 310 to 314 nM. For the same compound, the inhibition [7] was 35%, the Cmax [8] was 140 nM and the inhibition [9] was 51%. It also gave an AUC(0-t) [10] of 2.65 µM·h, an IC50 [11] of 1.9 µM and a Cmax (Homo sapiens [45]) of 309 nM. For the same compound, the half-life [12] was 2.8 h, the IC50 [13] was 1.1 µM and the Cmax [14] was 200 nM. For the same compound, the Drug metabolism (Liver) was “Metabolite_Detected”, the AUC(0-inf) [15] was 2.24 µM·h and the IC50 [16] was 0.71 µM. The Tmax [17] was 2.2 h, the Tmax [18] was 2.9 h and the IC50 [19] was 2.9 µM. For the same compound, the Tmax [20] was 3.7 h, the Cmax [21] was 590 nM and the Cmax [22] was 140 nM. For the same compound, the AUC(0-inf) [23] was 0.88 µM·h, the IC50 [24] was 0.8 µM and the AUC(0-inf) [25] was 0.82 µM·h. It also gave a Tmax [26] of 1.5 h, a Tmax [27] of 3.3 h and an inhibition [28] of 36%. For the same compound, the AUC(0-t) [29] was 0.95 µM·h, the AUC(0-t) [30] was 3.4 µM·h and the AUC(0-t) [31] was 1.99 µM·h. For the same compound, the AUC(0-inf) [32] was 1.04 µM·h, the half-life [33] was 3.4 h and the Activity (Homo sapiens [34]) was “Non-Toxic”. For the same compound, the AUC(0-inf) [35] was 3.58 µM·h, the inhibition [36] was “inactive” and the fraction unbound [37] was 0.5. The IC50 [38] was 0.2 to 0.4 µM, the AUC(0-t) [39] was 0.73 µM·h and the AUC(0-t) [40] was 0.79 µM·h. For the same compound, the half-life [41] was 3.3 h, the half-life [42] was 2.8 h and the half-life [43] was 2.7 h. For the same compound, the IC50 [44] was 6.4 µM.
